Data on seven compounds can be found in ChEMBL document CHEMBL1140232, “Surprising alteration of antibacterial activity of 5"-modified neomycin against resistant bacteria” (2008).

The subject of assay [1] is Staphylococcus aureus. Nature of the assay: Antibacterial activity against aminoglycoside-susceptible Staphylococcus aureus ATCC 25923 after 12 to 18 hrs. The class given is functional. A digest of the protocol: (§1)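 Broth microdilution. Bacterial suspension adjusted with broth to absorbance 0.08–0.1 at 625 nm, diluted further in broth, and mixed in wells with 2-fold serial dilutions of compound. Plates incubated at 35°C for 12–18 h. MIC is the lowest concentration inhibiting growth; each determination repeated at least three times.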

Assay [2] deals with Escherichia coli. The assay is described as follows: Antibacterial activity against aminoglycoside-susceptible Escherichia coli TG1 after 12 to 18 hrs. The class given is functional. In outline:
as §1

Assay [3] concerns Enterococcus faecalis. The assay is described as follows: Antibacterial activity against vancomycin-susceptible and aminoglycosides-resistant Enterococcus faecalis ATCC 29212 after 12 to 18 hrs. The format is functional. In outline: (§2)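 Broth microdilution MIC. Culture diluted with broth to an absorbance of 0.08–0.1 at 625 nm. 100 μL of this was diluted into 10 mL broth and dispensed into 96-well plates. Each well received 50 μL inoculum plus 50 μL of a 2-fold compound dilution series. Plates were incubated at 35°C for 12–18 h. MIC is the lowest concentration that inhibits growth, from at least three repeats.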

The test system of assay [4] is Enterococcus faecalis. The assay is described as follows: Antibacterial activity against vancomycin-resistant Enterococcus faecalis ATCC 51299 expressing vanB, ant(6)-1, aac(6')-aph(2') resistant gene after 12 to 18 hrs. The class given is functional. In outline: as §2
The subject of assay [5] is Klebsiella pneumoniae. Nature of the assay: Antibacterial activity against multidrug-resistant Klebsiella pneumoniae ATCC 700603 isolate after 12 to 18 hrs. The format is functional. In outline:
as §2

Assay [6] deals with Escherichia coli. Nature of the assay: Antibacterial activity against Escherichia coli TG1 pSF815 plasmid encoded for AAC(6')/APH(2') after 12 to 18 hrs. The format is functional. In outline:
as §1

For assay [7], the system named is Pseudomonas aeruginosa. Nature of the assay: Antibacterial activity against aminoglycosides-resistant Pseudomonas aeruginosa ATCC 27853 expressing APH(3')-2b after 12 to 18 hrs. The class given is functional. In outline:
as §2

Assay [8] concerns Staphylococcus aureus. The assay is described as follows: Antibacterial activity against methicillin-resistant Staphylococcus aureus ATCC 33591 after 12 to 18 hrs. The class given is functional. A digest of the protocol: as §2
Assay [9] deals with Escherichia coli. Nature of the assay: Antibacterial activity against aminoglycoside-susceptible Escherichia coli ATCC 25922 after 12 to 18 hrs. The format is functional. In outline: as §1
The test system of assay [10] is Klebsiella pneumoniae. The assay is described as follows: Antibacterial activity against ampicillin-resistant and aminoglycosides-susceptible Klebsiella pneumoniae ATCC 13883 after 12 to 18 hrs. The class given is functional. A digest of the protocol: as §2
The subject of assay [11] is Escherichia coli. The assay is described as follows: Antibacterial activity against Escherichia coli TG1 pTZ19U-3 plasmid encoded for APH(3')-1 after 12 to 18 hrs. The class given is functional. In outline: as §1
Assay [12] deals with Enterococcus. Nature of the assay: Ratio of kcat to Km of Enterococcus APH(3')-3a.
Assay [13] deals with Escherichia coli. The assay is described as follows: Antibacterial activity against Escherichia coli TG1 pET28a plasmid encoded for APH(3')-3a after 12 to 18 hrs. The format is functional. A digest of the protocol:
as §1

Assay [14] relates to Enterococcus. Nature of the assay: Activity of Enterococcus APH(3')-3a.

In brackets after ≈: the same amount, converted by molar mass. A value given as a limit tells only on which side of the number the result lay.

In the case of `NCC(=O)NCC(=O)NC[C@H]1O[C@@H](O[C@@H]2[C@@H](O)[C@H](N)C[C@H](N)[C@H]2O[C@H]2O[C@H](CN)[C@@H](O)[C@H](O)[C@H]2N)[C@H](O)[C@@H]1O[C@H]1O[C@@H](CN)[C@@H](O)[C@H](O)[C@H]1N`, the minimum inhibitory concentration (MIC) in [1] is 2 µg/mL (≈ 2.75 µM); in assay [2], 16 µg/mL (≈ 22 µM); in assay [3], 64 µg/mL (≈ 87.9 µM); in assay [4], not below 250 µg/mL; in assay [5], 8 µg/mL (≈ 11 µM); in assay [6], 16 µg/mL (≈ 22 µM). The minimum inhibitory concentration (MIC) in assay [7] turned out to be 16 µg/mL (≈ 22 µM); in assay [8] it was 32 µg/mL (≈ 44 µM); in assay [9], 16 µg/mL (≈ 22 µM); in assay [10], 4 µg/mL (≈ 5.5 µM); in assay [11], 125 µg/mL (≈ 172 µM).
Regarding `CCCCCCCCCCCCCCCC(=O)NC[C@H]1O[C@@H](O[C@@H]2[C@@H](O)[C@H](N)C[C@H](N)[C@H]2O[C@H]2O[C@H](CN)[C@@H](O)[C@H](O)[C@H]2N)[C@H](O)[C@@H]1O[C@H]1O[C@@H](CN)[C@@H](O)[C@H](O)[C@H]1N`, in assay [12], the kcat/Km was determined as 0.72 ×10⁴ /M/s. The minimum inhibitory concentration (MIC) in assay [1] came to 2 µg/mL (≈ 2.35 µM); in [2], 2 µg/mL (≈ 2.35 µM); in assay [3], 2 µg/mL (≈ 2.35 µM); in [13], 1 µg/mL (≈ 1.17 µM); in assay [4], 4 µg/mL (≈ 4.69 µM); in assay [5] it was 16 µg/mL (≈ 18.8 µM). For the same compound, the minimum inhibitory concentration (MIC) in assay [6] is 16 µg/mL (≈ 18.8 µM); in assay [7], 4 µg/mL (≈ 4.69 µM); in assay [8], 2 µg/mL (≈ 2.35 µM); in assay [9], 4 µg/mL (≈ 4.69 µM); in assay [10] it was 8 µg/mL (≈ 9.39 µM); in [11] it was 8 µg/mL (≈ 9.39 µM). Moreover, the Michaelis-Menten constant (Km) in [14] is 58 µM. Besides, the maximal velocity (Vmax) in [14] was 0.85 µmol/min/mg. In addition, the catalytic constant (kcat) in [14] is 0.42 s⁻¹.
As for `CCCCCCCCCCCCCCCCCC(=O)NC[C@H]1O[C@@H](O[C@@H]2[C@@H](O)[C@H](N)C[C@H](N)[C@H]2O[C@H]2O[C@H](CN)[C@@H](O)[C@H](O)[C@H]2N)[C@H](O)[C@@H]1O[C@H]1O[C@@H](CN)[C@@H](O)[C@H](O)[C@H]1N`, the kcat/Km in assay [12] was found to be 0.7 ×10⁴ /M/s. Moreover, the MIC in assay [1] amounted to 4 µg/mL (≈ 4.54 µM); in assay [2], 2 µg/mL (≈ 2.27 µM); in assay [3], 4 µg/mL (≈ 4.54 µM); in assay [13] it was 2 µg/mL (≈ 2.27 µM); in [4], 8 µg/mL (≈ 9.09 µM); in [5], 32 µg/mL (≈ 36.4 µM). Moreover, the MIC in assay [6] came to 32 µg/mL (≈ 36.4 µM); in assay [7] it was 8 µg/mL (≈ 9.09 µM); in assay [8], 4 µg/mL (≈ 4.54 µM); in [9] it was 4 µg/mL (≈ 4.54 µM); in [10], 8 µg/mL (≈ 9.09 µM); in assay [11] it was 8 µg/mL (≈ 9.09 µM). Also, the Michaelis constant (Km) in [14] was found to be 60 µM. Also, the maximum rate (Vmax) in [14] was determined as 0.84 µmol/min/mg. The kcat in assay [14] was 0.42 s⁻¹.
For `NCC[C@H](O)C(=O)N[C@@H]1C[C@H](N)[C@@H](O[C@H]2O[C@H](CN)[C@@H](O)[C@H](O)[C@H]2O)[C@H](O)[C@H]1O[C@H]1O[C@H](CO)[C@@H](O)[C@H](N)[C@H]1O` [AMIKACIN], the kcat/Km in assay [12] was 2.4 ×10⁴ /M/s. The MIC was 32 µg/mL (≈ 54.6 µM) in assay [3]; 1 µg/mL (≈ 1.71 µM) in assay [13]; not below 250 µg/mL in [4]; 0.5 µg/mL (≈ 0.854 µM) in assay [5]; 0.5 µg/mL (≈ 0.854 µM) in assay [7]; 8 µg/mL (≈ 13.7 µM) in assay [8]. Besides, the minimal inhibitory concentration (MIC) in assay [10] came to 1 µg/mL (≈ 1.71 µM). In assay [14], the Michaelis constant (Km) was 57.4 µM. For the same compound, the maximum rate (Vmax) in assay [14] was determined as 2.75 µmol/min/mg. In assay [14], the kcat stood at 1.38 s⁻¹.
`NC[C@@H]1O[C@H](O[C@H]2[C@@H](O)[C@H](O[C@@H]3[C@@H](O)[C@H](N)C[C@H](N)[C@H]3O[C@H]3O[C@H](CN)[C@@H](O)[C@H](O)[C@H]3N)O[C@@H]2CO)[C@H](N)[C@@H](O)[C@@H]1O` [FRAMYCETIN]: in [12], the kcat/Km came to 26.8 ×10⁴ /M/s. Further, the MIC is 1 µg/mL (≈ 1.63 µM) in assay [1]; 4 µg/mL (≈ 6.51 µM) in assay [2]; 64 µg/mL (≈ 104 µM) in assay [3]; 64 µg/mL (≈ 104 µM) in assay [13]; not below 250 µg/mL in assay [4]; 16 µg/mL (≈ 26 µM) in assay [5]. Besides, the minimum inhibitory concentration (MIC) in assay [6] was 4 µg/mL (≈ 6.51 µM); in assay [7], 64 µg/mL (≈ 104 µM); in assay [8], 125 µg/mL (≈ 203 µM); in assay [9], 4 µg/mL (≈ 6.51 µM); in assay [10] it was 4 µg/mL (≈ 6.51 µM); in assay [11] it was not below 2000 µg/mL. Further, the Km in [14] stood at 6 µM. For the same compound, the maximum rate (Vmax) in assay [14] turned out to be 3.22 µmol/min/mg. Besides, the turnover number (kcat) in [14] stood at 1.61 s⁻¹.
As to `NCC(=O)NC[C@H]1O[C@@H](O[C@@H]2[C@@H](O)[C@H](N)C[C@H](N)[C@H]2O[C@H]2O[C@H](CN)[C@@H](O)[C@H](O)[C@H]2N)[C@H](O)[C@@H]1O[C@H]1O[C@@H](CN)[C@@H](O)[C@H](O)[C@H]1N`, the kcat/Km in assay [12] is 0.6 ×10⁴ /M/s. In addition, the MIC is 1 µg/mL (≈ 1.49 µM) in assay [1]; 8 µg/mL (≈ 11.9 µM) in assay [2]; 32 µg/mL (≈ 47.7 µM) in [3]; 32 µg/mL (≈ 47.7 µM) in assay [13]; not below 250 µg/mL in assay [4]; 8 µg/mL (≈ 11.9 µM) in [5]. Moreover, the MIC in assay [6] came to 8 µg/mL (≈ 11.9 µM); in assay [7], 8 µg/mL (≈ 11.9 µM); in assay [8], 16 µg/mL (≈ 23.9 µM); in assay [9], 16 µg/mL (≈ 23.9 µM); in assay [10], 4 µg/mL (≈ 5.96 µM); in assay [11], 500 µg/mL (≈ 745 µM). Moreover, the Km in assay [14] is 75 µM. Also, the Vmax in assay [14] was found to be 0.88 µmol/min/mg. For the same compound, the kcat in assay [14] turned out to be 0.44 s⁻¹.
As to GENTAMICIN, the MIC in assay [3] was 8 µg/mL; in [4], more than 250 µg/mL; in [5], 8 µg/mL; in assay [8], 2 µg/mL; in assay [10], 1 µg/mL.
